Source: ChEMBL document CHEMBL1275434, “In vitro evaluation of CBR-2092, a novel rifamycin-quinolone hybrid antibiotic: studies of the mode of action in Staphylococcus aureus” (Antimicrob Agents Chemother, 2008)
In brackets after ≈: the same amount, converted by molar mass. Activity calls are given as the source filed them. The calls are words filed in the database; no cut-off is given here.

How the values were obtained:
Staphylococcus aureus [1] = test: Antimicrobial activity against wild-type Staphylococcus aureus CB190 by agar dilution method; format: functional
Procedure, shortened: (§1)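 CLSI agar dilution MIC with cation-adjusted Mueller-Hinton (MHII) agar as the base medium.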

Staphylococcus aureus [2] = test: Antimicrobial activity against Staphylococcus aureus CB1881 harboring rpoB R484H mutant gene and L520 deficient gyrA gene by agar dilution method; format: functional
Procedure, shortened: (§2)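 CLSI agar dilution MIC on MHII base medium against stepwise-passage isolates; passage was in MHII broth without polysorbate 80, daily at 37°C.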

Staphylococcus aureus [3] = test: Antimicrobial activity against Staphylococcus aureus CB1882 harboring rpoB R484H mutant gene, L520 deficient gyrA gene and R236 duplicated parC gene by broth microdilution method; format: functional
Procedure, shortened: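 CLSI broth microdilution MIC in MHII broth with 0.002% (vol/vol) polysorbate 80. Isolates came from daily stepwise broth passage at sub-MIC drug (MHII without polysorbate 80, 10^6 CFU/ml inoculum, 20–24 h shaking at 37°C), were purified drug-free, and were sequenced at target loci.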

Staphylococcus aureus [4] = test: Antimicrobial activity against Staphylococcus aureus CB1883 harboring rpoB R484H mutant gene, L520 deficient gyrA gene, gyrA S84L mutant gene and R236 duplicated par C gene by agar dilution method; format: functional; procedure, shortened: as §2
Staphylococcus aureus [5] = test: Antimicrobial activity against Staphylococcus aureus CB1883 harboring rpoB R484H mutant gene, L520 deficient gyrA gene, gyrA S84L mutant gene and R236 duplicated par C gene; format: functional
Staphylococcus aureus [6] = test: Antimicrobial activity against Staphylococcus aureus CB1884 harboring rpoB R484H mutant gene, L520 deficient gyrA gene, gyrA S84L mutant gene, R236 duplicated par C gene and parC H103Y mutant gene by agar dilution method; format: functional; procedure, shortened: as §2
Staphylococcus aureus [7] = test: Antimicrobial activity against Staphylococcus aureus CB1884 harboring rpoB R484H mutant gene, L520 deficient gyrA gene, gyrA S84L mutant gene, R236 duplicated par C gene and parC H103Y mutant gene; format: functional
Staphylococcus aureus [8] = test: Antimicrobial activity against Staphylococcus aureus CB814 harboring gyrA […] and parc S80F mutant genes by broth microdilution method; format: functional
Procedure, shortened: (§3)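 CLSI broth microdilution MIC in cation-adjusted Mueller-Hinton (MHII) broth supplemented with 0.002% (vol/vol) polysorbate 80, included to limit compound loss to plastic surfaces.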

Staphylococcus aureus [9] = test: Antimicrobial activity against Staphylococcus aureus CB814 harboring […] and parC S80F mutant genes by agar dilution method; format: functional; procedure, shortened: as §1
Staphylococcus aureus [10] = test: Antimicrobial activity against Staphylococcus aureus CB1952 harboring rpoB S486L, gyrA […], gyrA E88Q, gyrA G532S, parC S80F, parC E84L mutant genes selected after CBR-2092 exposure for 21 days by agar dilution method; format: functional; settings: CB1952, 504 h
Procedure, shortened: (§4)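 CLSI agar dilution MIC on MHII base medium against strains from multistep passage (up to 20–21 days) of parents with preexisting rifamycin and/or quinolone resistance.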

Staphylococcus aureus [11] = test: Antimicrobial activity against Staphylococcus aureus CB815 harboring rpoB H481Y, gyrA […] and parC S80F mutant genes by agar dilution method; format: functional; procedure, shortened: as §1
Staphylococcus aureus [12] = test: Antimicrobial activity against Staphylococcus aureus CB1953 harboring rpoB H481Y, gyrA S84L, gyrA V598I, parC S80F, parC R570H mutant genes selected after CBR-2092 exposure for 7 days by agar dilution method; format: functional; settings: CB1953, 168 h; procedure, shortened: as §4
Staphylococcus aureus [13] = test: Activity at Staphylococcus aureus wild-type DNA topoisomerase 4 subunit ParC
Procedure, shortened: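 Recombinant S. aureus topoisomerase IV (wild-type ParC with ParE; specific activity 25 to 30 U per μg). Stopped with SDS/proteinase K. Linear DNA quantified on gel; CC50 is the mean of two or more assays.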

Staphylococcus aureus [14] = test: Activity at Staphylococcus aureus wild-type GyrA
Procedure, shortened: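 Recombinant S. aureus gyrase (wild-type GyrA with His-tagged GyrB; 250 U per μg). SDS/proteinase K stop. Gel quantitation of linear cleavage product gave CC50, the mean of two or more assays.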

Staphylococcus aureus [15] = test: Antimicrobial activity against Staphylococcus aureus CB808 harboring quinolone-resistant parC S80F mutant gene by broth microdilution method; format: functional; procedure, shortened: as §3
Staphylococcus aureus [16] = test: Antimicrobial activity against Staphylococcus aureus CB814 harboring fluoroquinolone-resistant gyrA S84L and parC S80F mutant genes by broth microdilution method; format: functional; procedure, shortened: as §3
Staphylococcus aureus [17] = test: Antimicrobial activity against Staphylococcus aureus CB812 harboring rpo B H481Y and gyrA S84L mutant genes by broth microdilution method; format: functional; procedure, shortened: as §3
Staphylococcus aureus [18] = test: Inhibition of protein synthesis in Staphylococcus aureus CB190 assessed as decrease in L-[3,4,5-3H]leucine incorporation at 0.5 ug/ml; format: functional, organism-based
Staphylococcus aureus [19] = test: Inhibition of RNA synthesis in rifamycin-resistant Staphylococcus aureus CB370 harboring rpoB H481Y mutant gene assessed as decrease in [5,6-3H]uridine incorporation at 0.5 ug/ml; format: functional, organism-based
Procedure, shortened: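 Macromolecular synthesis time course in S. aureus, measuring incorporation of [methyl-3H]thymidine (DNA), [5,6-3H]uridine (RNA) or [2,3-3H]D-alanine (cell wall). At each time point, incorporation is expressed as percent of the DMSO-treated control culture. Incorporation at time zero is set to 100%.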

Staphylococcus aureus [20] = test: Inhibition of cell wall synthesis in rifamycin-resistant Staphylococcus aureus CB370 harboring rpoB H481Y mutant gene assessed as decrease in [2,3-3H]D-alanine incorporation at 0.5 ug/ml; format: functional, organism-based
Procedure, shortened: (§5)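 Time-course radiolabel incorporation in S. aureus cultures with test agent. Precursors: [methyl-3H]thymidine (DNA), [5,6-3H]uridine (RNA), L-[3,4,5-3H]leucine (protein), [2,3-3H]D-alanine (cell wall). At each time point, incorporation with agent is expressed relative to the DMSO-treated control culture as percent incorporation. Time-zero incorporation is set to 100%.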

Staphylococcus aureus [21] = test: Inhibition of protein synthesis in quinolone-resistant Staphylococcus aureus CB814 harboring gyrA S84L and parC S80F mutant genes assessed as decrease in L-[3,4,5-3H]leucine incorporation at 0.5 ug/ml; format: functional, organism-based; procedure, shortened: as §5
Staphylococcus aureus [22] = test: Antimicrobial activity against rifampin-sensitive Staphylococcus aureus CB190 by broth microdilution method; format: functional; procedure, shortened: as §3
Staphylococcus aureus [23] = test: Antimicrobial activity against Staphylococcus aureus CB1333 harboring rpoB H481Y, parC S80F and parE L517F mutant genes selected after 0.8 ug/ml drug exposure by broth microdilution method; format: functional
Staphylococcus aureus [24] = test: Antimicrobial activity against Staphylococcus aureus CB1354 harboring rpoB H481Y, parC S80F, parE R455H and gyrA S84L mutant genes selected after 0.53 ug/ml drug exposure by broth microdilution method; format: functional
Staphylococcus aureus [25] = test: Antimicrobial activity against Staphylococcus aureus CB1417 harboring rpoB H481Y and gyrA G532V mutant genes selected after 0.1 ug/ml drug exposure by broth microdilution method
Staphylococcus aureus [26] = test: Antimicrobial activity against Staphylococcus aureus CB1418 harboring rpoB H481Y and gyrA D705N mutant genes selected after 0.1 ug/ml drug exposure by broth microdilution method

## CO[C@H]1/C=C/O[C@@]2(C)Oc3c(C)c(O)c4c(O)c(c(/C=N/N5CCC(N(C)C6([C@@H]7CCN(c8c(F)cn9c(=O)c(C(=O)O)cc(C%10CC%10)c9c8C)C7)CC6)CC5)c(O)c4c3C2=O)NC(=O)/C(C)=C\C=C\[C@H](C)[C@H](O)[C@@H](C)[C@@H](O)[C@@H](C)[C@H](OC(C)=O)[C@@H]1C
Staphylococcus aureus [1]
  MIC: 0.008 µg/mL (≈ 0.00664 µM)
Staphylococcus aureus [2]
  MIC: 0.25 µg/mL (≈ 0.207 µM)
Staphylococcus aureus [3]
  MIC: 1 µg/mL (≈ 0.83 µM)
Staphylococcus aureus [4]
  MIC: 1 µg/mL (≈ 0.83 µM)
Staphylococcus aureus [5]
  Time: 47 min
Staphylococcus aureus [6]
  MIC: 4 µg/mL (≈ 3.32 µM)
Staphylococcus aureus [7]
  Time: 65 min
Staphylococcus aureus [8]
  MIC: 0.015 µg/mL (≈ 0.0124 µM)
Staphylococcus aureus [9]
  MIC: 0.06 µg/mL (≈ 0.0498 µM)
Staphylococcus aureus [10]
  MIC: 4 µg/mL (≈ 3.32 µM)
Staphylococcus aureus [11]
  MIC: 0.25 µg/mL (≈ 0.207 µM)
Staphylococcus aureus [12]
  MIC: 2 µg/mL (≈ 1.66 µM)
Staphylococcus aureus [13]
  CC50: 1700 nM
Staphylococcus aureus [14]
  CC50: 1500 nM
Staphylococcus aureus [15]
  MIC: 0.015 µg/mL (≈ 0.0124 µM)
Staphylococcus aureus [16]
  MIC: 0.015 µg/mL (≈ 0.0124 µM)
Staphylococcus aureus [17]
  MIC: 0.5 µg/mL (≈ 0.415 µM)
Staphylococcus aureus [18]
  Activity: Active
Staphylococcus aureus [19]
  Activity: Active
Staphylococcus aureus [20]
  Activity: Active
Staphylococcus aureus [21]
  Activity: Active
Staphylococcus aureus [22]
  MIC: 0.015 µg/mL (≈ 0.0124 µM)
Staphylococcus aureus [23]
  MIC: 16 µg/mL (≈ 13.3 µM)
Staphylococcus aureus [24]
  MIC: 16 µg/mL (≈ 13.3 µM)
Staphylococcus aureus [25]
  MIC: 0.5 µg/mL (≈ 0.415 µM)
Staphylococcus aureus [26]
  MIC: 0.5 µg/mL (≈ 0.415 µM)
